Results from article PMC4454367 (Environmental science & technology, 2015).
“And” between values parts separate entries of the source, which are not always exact repeats. Equal entries are not always repeated.

Columns and labels:
[1] = target: T1, A. mexicanum AHR (Ambystoma mexicanum, UniProt A0A0F6TLE0); assay: Transactivation; type: cell-based
T1 sequence (A0A0F6TLE0 1-853): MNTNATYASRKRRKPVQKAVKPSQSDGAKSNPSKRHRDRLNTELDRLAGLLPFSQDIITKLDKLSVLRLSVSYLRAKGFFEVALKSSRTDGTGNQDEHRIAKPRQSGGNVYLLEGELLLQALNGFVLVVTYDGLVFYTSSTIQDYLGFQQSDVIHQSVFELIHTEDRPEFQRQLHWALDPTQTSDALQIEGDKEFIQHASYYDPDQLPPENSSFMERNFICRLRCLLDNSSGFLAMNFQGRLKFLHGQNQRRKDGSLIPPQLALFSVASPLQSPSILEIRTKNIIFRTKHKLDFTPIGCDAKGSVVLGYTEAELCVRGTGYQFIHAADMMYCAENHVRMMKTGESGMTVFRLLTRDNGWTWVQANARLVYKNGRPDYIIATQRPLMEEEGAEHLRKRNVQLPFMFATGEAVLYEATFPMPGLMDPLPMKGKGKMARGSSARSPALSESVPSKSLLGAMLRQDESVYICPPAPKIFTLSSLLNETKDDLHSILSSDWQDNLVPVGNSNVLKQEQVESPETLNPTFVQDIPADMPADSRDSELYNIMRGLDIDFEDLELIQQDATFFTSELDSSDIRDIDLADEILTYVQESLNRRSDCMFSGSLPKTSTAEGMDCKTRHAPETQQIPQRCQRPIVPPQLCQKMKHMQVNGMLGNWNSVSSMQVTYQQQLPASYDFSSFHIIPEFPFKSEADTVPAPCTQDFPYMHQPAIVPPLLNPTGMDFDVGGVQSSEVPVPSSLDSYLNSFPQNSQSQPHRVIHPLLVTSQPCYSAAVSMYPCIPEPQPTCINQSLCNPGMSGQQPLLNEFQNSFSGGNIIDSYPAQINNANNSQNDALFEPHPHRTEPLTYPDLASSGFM

[2] = target: T2, X. laevis AHR1β (Xenopus laevis, UniProt Q4QY30); conditions: cited from earlier work
T2 sequence (Q4QY30 1-834): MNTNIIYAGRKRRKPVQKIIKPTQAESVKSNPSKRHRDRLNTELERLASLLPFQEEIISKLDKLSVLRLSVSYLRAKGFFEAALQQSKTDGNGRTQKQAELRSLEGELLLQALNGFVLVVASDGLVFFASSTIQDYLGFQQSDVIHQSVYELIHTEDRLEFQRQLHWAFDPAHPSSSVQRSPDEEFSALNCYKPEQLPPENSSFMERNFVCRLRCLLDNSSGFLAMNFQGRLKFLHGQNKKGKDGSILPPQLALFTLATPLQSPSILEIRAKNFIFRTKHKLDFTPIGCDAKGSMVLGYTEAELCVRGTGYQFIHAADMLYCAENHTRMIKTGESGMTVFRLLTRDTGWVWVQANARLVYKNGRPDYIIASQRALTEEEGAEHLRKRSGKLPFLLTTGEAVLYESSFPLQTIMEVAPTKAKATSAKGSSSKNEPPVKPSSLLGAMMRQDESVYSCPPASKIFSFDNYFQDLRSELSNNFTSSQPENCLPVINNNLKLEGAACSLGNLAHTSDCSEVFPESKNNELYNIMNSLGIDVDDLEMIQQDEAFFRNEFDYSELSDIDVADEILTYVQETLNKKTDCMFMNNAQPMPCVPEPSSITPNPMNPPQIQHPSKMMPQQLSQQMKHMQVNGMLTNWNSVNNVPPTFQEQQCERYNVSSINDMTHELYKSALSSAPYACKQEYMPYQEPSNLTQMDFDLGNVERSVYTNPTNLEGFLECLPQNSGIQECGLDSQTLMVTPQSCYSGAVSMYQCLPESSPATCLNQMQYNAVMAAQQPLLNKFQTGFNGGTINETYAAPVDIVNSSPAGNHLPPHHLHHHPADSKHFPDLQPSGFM

[3] = tested on: zebrafish; conditions: cited from earlier work
[4] = target: T2, X. laevis AHR1β; assay: Velocity sedimentation analysis of [3H]TCDD binding, X. laevis AHR1β; conditions: 2 nM [3H]TCDD, 18 h at 4°, sucrose gradients, in vitro synthesized AHR
Method in brief: (§1)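 AHR made in vitro from pCMVTNT in a rabbit reticulocyte coupled transcription/translation system, diluted 1:1 in MEDMDG buffer (pH 7.5, molybdate, glycerol, DTT), incubated 18 h at 4° with 2 nM [1,6-3H]TCDD. Run on 10–30% sucrose gradients at 65,000 rpm for 90 min with [14C]catalase marker. Fractions scintillation-counted; specific binding is peak fractions minus empty-vector lysate. Three replicates, mean ± standard error.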

[5] = tested on: larvae of the tiger salamander; conditions: cited from earlier work
[6] = tested on: chicken AHR; conditions: TCDD binding; cited from earlier work
[7] = tested on: tern AHR; conditions: tern AHR (V325, A381) vs chicken AHR (I325, S381); cited from earlier work
[8] = target: T1, A. mexicanum AHR; assay: Velocity sedimentation analysis of [3H]TCDD binding, A. mexicanum AHR; conditions: 2 nM [3H]TCDD, 18 h at 4°, sucrose gradients, in vitro synthesized AHR
Method in brief: as §1

[9] = target: AHR2 from zebrafish; conditions: TCDD binding; cited from earlier work
[10] = target: X. laevis AHR1α; conditions: read-out: apparent Kd; TCDD binding; cited from earlier work
[11] = tested on: mouse AHR; conditions: TCDD binding; cited from earlier work
[12] = target: T2, X. laevis AHR1β; assay: Transactivation; type: cell-based

Row | Structure (SMILES) | EC50 of A. mexicanum AHR relative to that of the mouse:frog chimera ([1]; TCDD 24 h, fold greater than chimeric AHR) [fold] | Kd (saturability of TCDD binding) [2] | LC100 [3] | Specific [3H]TCDD binding peak relative to mouse AHR or chimeric AHR [4] | nominal TCDD concentrations defined as sub-lethal [5] | Kd [6] [nM] | TCDD affinity of tern AHR, fold lower than the chicken AHR [7] [fold] | Specific [3H]TCDD binding peak relative to mouse AHR or chimeric AHR [8] | Kd [9] [nM] | Kd [10] [nM] | Kd [11] [nM] | EC50 [1] [nM] | EC50 of axolotl AHR relative to that of the chimeric AHR ([1]; FICZ 3 h exposure, fold greater than chimeric AHR) | EC50 [12] [nM]
1 | Clc1cc2c(cc1Cl)Oc1cc(Cl)c(Cl)cc1O2 [TCDD, 2,3,7,8-tetrachlorodibenzo-p-dioxin] | ~300 | unsaturable | no more than 1.55 nM | approximately one-tenth | up to 3.0 μg/L and ≤ 9.3 nM | 0.8 | 7 | one-tenth | 1.1 | 47.2 | 2.4 |  |  | 
2 | O=Cc1c2[nH]c3ccccc3c2cc2[nH]c3ccccc3c12 [FICZ, 6-formylindolo[3,2-b]carbazole] |  |  |  |  |  |  |  |  |  |  |  | 0.45 | about 45 fold | 0.14
